Results as given in ChEMBL document CHEMBL5032510, “Identification of Novel Fused Heteroaromatics-Based MALT1 Inhibitors by High-Throughput Screening to Treat B Cell Lymphoma” (J Med Chem, 2021).
Active and inactive are the calls of the source. The rule behind the calls is not given here.

Key:
[1] = Cmax in CD-1 mouse at 1 mg/kg, ip by LC-MS/MS analysis; type: ADME, organism-based; design: route intraperitoneal, dose 1 mg/kg; settings: in vivo
Procedure, shortened: (§1)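 Compound formulated in 5% DMSO + 5% Tween-80 in 90% saline and given to male ICR (CD-1) mice (n = 9) at 10 mg/kg po, 1 mg/kg ip or 1 mg/kg iv. Blood was drawn via the jugular vein at set time points and held on ice. Plasma was separated by centrifugation and stored at −80 °C before PK parameters were derived.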

[2] = AUC (0 to t) in CD-1 mouse at 1 mg/kg, iv by LC-MS/MS analysis; type: ADME, organism-based; design: dose 1 mg/kg; settings: in vivo; procedure, shortened: as §1
[3] = test system: OCI-Ly1; assay: Induction of apoptosis in human OCI-Ly1 cells assessed as late apoptotic cells at 10 uM measured after 24 hrs by Annexin V-FITC/ Propidium iodide staining based flow cytometry (reference value: 0.548%); type: functional
[4] = AUC (0 to t) in CD-1 mouse at 1 mg/kg, ip by LC-MS/MS analysis; type: ADME, organism-based; design: dose 1 mg/kg; settings: in vivo; procedure, shortened: as §1
[5] = test system: TMD8; assay: Induction of apoptosis in human TMD8 cells assessed as late apoptotic cells at 5 uM measured after 24 hrs by Annexin V-FITC/ Propidium iodide staining based flow cytometry (reference value: 2.19%); type: functional
[6] = test system: OCI-Ly1; assay: Induction of apoptosis in human OCI-Ly1 cells assessed as viable cells at 5 uM measured after 24 hrs by Annexin V-FITC/ Propidium iodide staining based flow cytometry (reference value: 97.8%); type: functional; settings: read-out: Activity
[7] = Half life in CD-1 mouse at 10 mg/kg, po by LC-MS/MS analysis; type: ADME, organism-based; settings: in vivo; procedure, shortened: as §1
[8] = Toxicity in NCG mouse xenografted with human TMD8 cells assessed as body weight loss at 30 mg/kg/day, ip measured for 13 days; settings: in vivo, 312 h
[9] = test system: HBL1; assay: Induction of apoptosis in human HBL1 cells assessed as increase in cleaved caspase 3 level measured after 12 hrs by Western blot analysis; type: functional, cell-based
Procedure, shortened: (§2)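 HBL1, TMD8 or OCI-LY1 cells were exposed to DMSO or compound for 12 h. Cleaved PARP and caspase-3 were probed by western blot with HRP-conjugated secondary antibodies and chemiluminescent detection. Each lane held 20−75 μg total protein.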

[10] = test system: OCI-Ly1; assay: Induction of apoptosis in human OCI-Ly1 cells assessed as early apoptotic cells at 2 uM measured after 24 hrs by Annexin V-FITC/ Propidium iodide staining based flow cytometry (reference value: 1.29%); type: functional
[11] = Half life in CD-1 mouse at 1 mg/kg, ip by LC-MS/MS analysis; type: ADME, organism-based; settings: in vivo; procedure, shortened: as §1
[12] = Toxicity in NCG mouse xenografted with human TMD8 cells assessed as emaciation at 30 mg/kg/day, ip measured for 13 days; settings: in vivo, 312 h
[13] = Induction of apoptosis in human HBL1 cells assessed as late apoptotic cells at 2 uM measured after 24 hrs by Annexin V-FITC/ Propidium iodide staining based flow cytometry (reference value: 4.77%); type: functional
[14] = test system: TMD8; assay: Induction of apoptosis in human TMD8 cells assessed as late apoptotic cells at 10 uM measured after 24 hrs by Annexin V-FITC/ Propidium iodide staining based flow cytometry (reference value: 2.19%); type: functional
[15] = test system: OCI-Ly1; assay: Induction of apoptosis in human OCI-Ly1 cells assessed as dead cells at 10 uM measured after 24 hrs by Annexin V-FITC/ Propidium iodide staining based flow cytometry (reference value: 0.365%); type: functional
[16] = MRT (0 to t) in CD-1 mouse at 1 mg/kg, ip by LC-MS/MS analysis; type: ADME, organism-based; settings: in vivo
Procedure, shortened: (§3)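 Male ICR (CD-1) mice (n = 9). Compound formulated in 5% DMSO + 5% Tween-80 in 90% saline and dosed 10 mg/kg po, 1 mg/kg ip or 1 mg/kg iv. Blood drawn from the jugular vein at set time points and held on ice. Plasma separated by centrifugation and stored at −80 °C before parameter derivation.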

[17] = MRT (0 to t) in CD-1 mouse at 10 mg/kg, po by LC-MS/MS analysis; type: ADME, organism-based; settings: in vivo; procedure, shortened: as §3
[18] = test system: OCI-Ly1; assay: Induction of apoptosis in human OCI-Ly1 cells assessed as early apoptotic cells at 5 uM measured after 24 hrs by Annexin V-FITC/ Propidium iodide staining based flow cytometry (reference value: 1.29%); type: functional
[19] = Clearance in CD-1 mouse at 1 mg/kg, iv by LC-MS/MS analysis; type: ADME, organism-based; settings: in vivo; procedure, shortened: as §1
[20] = test system: OCI-Ly1; assay: Induction of apoptosis in human OCI-Ly1 cells assessed as viable cells at 2 uM measured after 24 hrs by Annexin V-FITC/ Propidium iodide staining based flow cytometry (reference value: 97.8%); type: functional; settings: read-out: Activity
[21] = Cmax in CD-1 mouse at 10 mg/kg, po by LC-MS/MS analysis; type: ADME, organism-based; design: route oral, dose 10 mg/kg; settings: in vivo; procedure, shortened: as §1
[22] = test system: TMD8; assay: Induction of apoptosis in human TMD8 cells assessed as viable cells at 5 uM measured after 24 hrs by Annexin V-FITC/ Propidium iodide staining based flow cytometry (reference value: 90.8%); type: functional; settings: read-out: Activity
[23] = Induction of apoptosis in human HBL1 cells assessed as viable cells at 2 uM measured after 24 hrs by Annexin V-FITC/ Propidium iodide staining based flow cytometry (reference value: 88.1%); type: functional; settings: read-out: Activity
[24] = test system: OCI-Ly1; assay: Induction of apoptosis in human OCI-Ly1 cells assessed as early apoptotic cells at 10 uM measured after 24 hrs by Annexin V-FITC/ Propidium iodide staining based flow cytometry (reference value: 1.29%); type: functional
[25] = Intraperitoneal bioavailability in CD-1 mouse at 1 mg/kg by LC-MS/MS analysis; settings: in vivo, ip
[26] = Tmax in CD-1 mouse at 1 mg/kg, ip by LC-MS/MS analysis; type: ADME, organism-based; settings: in vivo; procedure, shortened: as §3
[27] = test system: OCI-Ly1; assay: Induction of apoptosis in human OCI-Ly1 cells assessed as increase in cleaved PARP level at 2 to 5 uM measured after 12 hrs by Western blot analysis; type: functional, cell-based; settings: dose 2-5 µM; procedure, shortened: as §2
[28] = MRT (0 to t) in CD-1 mouse at 1 mg/kg, iv by LC-MS/MS analysis; type: ADME, organism-based; settings: in vivo; procedure, shortened: as §3
[29] = Induction of apoptosis in human HBL1 cells assessed as late apoptosis at 10 uM measured after 24 hrs by Annexin V-FITC/ Propidium iodide staining based flow cytometry (reference value: 4.77%); type: functional
[30] = test system: HBL1; assay: Induction of apoptosis in human HBL1 cells assessed as increase in cleaved PARP level measured after 12 hrs by Western blot analysis; type: functional, cell-based; procedure, shortened: as §2
[31] = AUC (0 to t) in CD-1 mouse at 10 mg/kg, po by LC-MS/MS analysis; type: ADME, organism-based; design: dose 10 mg/kg; settings: in vivo; procedure, shortened: as §1
[32] = Induction of apoptosis in human HBL1 cells assessed as dead cells at 5 uM measured after 24 hrs by Annexin V-FITC/ Propidium iodide staining based flow cytometry (reference value: 2.32%); type: functional
[33] = test system: TMD8; assay: Induction of apoptosis in human TMD8 cells assessed as dead cells at 2 uM measured after 24 hrs by Annexin V-FITC/ Propidium iodide staining based flow cytometry (reference value: 0%); type: functional
[34] = test system: OCI-Ly1; assay: Induction of apoptosis in human OCI-Ly1 cells assessed as increase in cleaved caspase 3 level at 2 to 5 uM measured after 12 hrs by Western blot analysis; type: functional, cell-based; settings: dose 2-5 µM; procedure, shortened: as §2

## COc1ccc(OC)c(NC(=O)c2sc(=S)n(-c3ccc(C(F)(F)F)cc3)c2NC(=O)CCl)c1
[1]
  Cmax: 336 ng/mL
[2]
  AUC(0-t): 1010 ng·h/mL
[3]
  Activity: 1.53%
[4]
  AUC(0-t): 732 ng·h/mL
[5]
  Activity: 25.7%
[6]
  viability at 5 µM: 97.4%
[7]
  half-life: 2.83 h
[8]
  Activity: Non-Toxic
[9]
  Activity: Dose-Dependent Effect
[10]
  Activity: 1.87%
[11]
  half-life: 4.5 h
[12]
  Activity: Non-Toxic
[13]
  Activity: 5.5%
[14]
  Activity: 42.7%
[15]
  Activity: 0.337%
[16]
  MRT last: 5.95 h
[17]
  MRT last: 5.62 h
[18]
  Activity: 1.6%
[19]
  clearance: 14.1 mL/min/kg
[20]
  viability at 2 µM: 97.4%
[21]
  Cmax: 1530 ng/mL
[22]
  viability at 5 µM: 14.8%
[23]
  viability at 2 µM: 85.8%
[24]
  Activity: 2.65%
[25]
  bioavailability: 72%
[26]
  Tmax: 0.35 h
[27]
  Activity: inactive
[28]
  MRT last: 5.66 h
[29]
  Activity: 35%
[30]
  Activity: Dose-Dependent Effect
[31]
  AUC(0-t): 11200 ng·h/mL
[32]
  Activity: 1.8%
[33]
  Activity: 0.048%
[34]
  Activity: inactive
